Data reported in EPA's CvTdb concentration-time database.

Tests used:
Rat [1] = assay: concentration in plasma after dosing; conditions: 11 min; dosed: Glyoxylic acid monohydrate; 50 mg/kg; iv; Female; Harlan Sprague Dawley
Rat [2] = assay: concentration in plasma after dosing; conditions: dosed: Glyoxylic acid monohydrate, 50 mg/kg, iv, Female, Harlan Sprague Dawley
Rat [3] = assay: concentration in plasma after dosing; conditions: dosed: Glyoxylic acid monohydrate, 50 mg/kg, iv, Female, Harlan Sprague Dawley; remark: listed apart in the source
Rat [4] = assay: concentration in plasma after dosing; conditions: 14 min; dosed: Glyoxylic acid monohydrate; 50 mg/kg; iv; Male; Harlan Sprague Dawley
Rat [5] = assay: concentration in plasma after dosing; conditions: dosed: Glyoxylic acid monohydrate, 50 mg/kg, iv, Female, Harlan Sprague Dawley; remark: listed apart in the source
Rat [6] = assay: concentration in plasma after dosing; conditions: dosed: Glyoxylic acid monohydrate, 50 mg/kg, iv, Male, Harlan Sprague Dawley
Rat [7] = assay: concentration in plasma after dosing; conditions: dosed: Glyoxylic acid monohydrate, 50 mg/kg, iv, Female, Harlan Sprague Dawley; remark: listed apart in the source
Rat [8] = assay: concentration in plasma after dosing; conditions: dosed: Glyoxylic acid monohydrate, 50 mg/kg, iv, Female, Harlan Sprague Dawley; remark: listed apart in the source
Rat [9] = assay: concentration in plasma after dosing; conditions: dosed: Glyoxylic acid monohydrate, 50 mg/kg, iv, Female, Harlan Sprague Dawley; remark: listed apart in the source
Rat [10] = assay: concentration in plasma after dosing; conditions: dosed: Glyoxylic acid monohydrate, 50 mg/kg, iv, Female, Harlan Sprague Dawley; remark: listed apart in the source
Rat [11] = assay: concentration in plasma after dosing; conditions: dosed: Glyoxylic acid monohydrate, 50 mg/kg, iv, Male, Harlan Sprague Dawley; remark: listed apart in the source
Rat [12] = assay: concentration in plasma after dosing; conditions: dosed: Glyoxylic acid monohydrate, 50 mg/kg, iv, Female, Harlan Sprague Dawley; remark: listed apart in the source
Rat [13] = assay: concentration in plasma after dosing; conditions: dosed: Glyoxylic acid monohydrate, 50 mg/kg, iv, Male, Harlan Sprague Dawley; remark: listed apart in the source
Rat [14] = assay: concentration in plasma after dosing; conditions: dosed: Glyoxylic acid monohydrate, 50 mg/kg, iv, Female, Harlan Sprague Dawley; remark: listed apart in the source
Rat [15] = assay: concentration in plasma after dosing; conditions: dosed: Glyoxylic acid monohydrate, 50 mg/kg, iv, Female, Harlan Sprague Dawley; remark: listed apart in the source
Rat [16] = assay: concentration in plasma after dosing; conditions: dosed: Glyoxylic acid monohydrate, 50 mg/kg, iv, Female, Harlan Sprague Dawley; remark: listed apart in the source
Rat [17] = assay: concentration in plasma after dosing; conditions: dosed: Glyoxylic acid monohydrate, 50 mg/kg, iv, Harlan Sprague Dawley
Rat [18] = assay: concentration in plasma after dosing; conditions: dosed: Glyoxylic acid monohydrate, 50 mg/kg, iv, Female, Harlan Sprague Dawley; remark: listed apart in the source
Rat [19] = assay: concentration in plasma after dosing; conditions: 14 min; dosed: Glyoxylic acid monohydrate; 50 mg/kg; iv; Female; Harlan Sprague Dawley
Rat [20] = assay: concentration in plasma after dosing; conditions: 11 min; dosed: Glyoxylic acid monohydrate; 50 mg/kg; iv; Female; Harlan Sprague Dawley; remark: listed apart in the source
human [21] = assay: concentration in blood after dosing; conditions: dosed: phenacetin, 250 mg, iv, male
Outline: (§1)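 Concentration-versus-time or amount-versus-time points were compiled from published in vivo toxicokinetic studies and from two structured collections. The studies were found by PubMed searching, classifier screening and manual review. Points were mostly digitised from plot screenshots with WebPlotDigitizer, otherwise copied from tables, and kept in the reported units. Dose, route, subject details and medium were curated by hand from each paper, and sampling and analytical methods follow each source and were often unreported.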

human [22] = assay: concentration in blood after dosing; conditions: dosed: phenacetin, 1 g, oral, male
Outline: as §1

human [23] = assay: concentration in blood after dosing; conditions: 40 min; dosed: phenacetin; 0.25 g; oral; male
Outline: as §1

human [24] = assay: concentration in blood after dosing; conditions: dosed: phenacetin, 250 mg, iv, male; remark: listed apart in the source
Outline: as §1

human [25] = assay: concentration in blood after dosing; conditions: dosed: phenacetin, 250 mg, iv, male; remark: listed apart in the source
Outline: as §1

human [26] = assay: concentration in blood after dosing; conditions: dosed: phenacetin, 250 mg, iv, male; remark: listed apart in the source
Outline: as §1

human [27] = assay: concentration in blood after dosing; conditions: dosed: phenacetin, 1 g, oral, male; remark: listed apart in the source
Outline: as §1

human [28] = assay: concentration in blood after dosing; conditions: dosed: phenacetin, 250 mg, iv, male; remark: listed apart in the source
Outline: as §1

human [29] = assay: concentration in blood after dosing; conditions: dosed: phenacetin, male
Outline: as §1

dog = assay: concentration in plasma after dosing; conditions: dosed: phenacetin, 1 mg/kg, iv, duration: 5 min, male, beagle
Outline: as §1

rat [30] = assay: concentration in plasma after dosing; conditions: dosed: phenacetin, oral

O.O=CC(=O)O [Glyoxylic acid monohydrate]
Conditions	concentration in plasma [µg/mL]
Rat [1]	9.56
Rat [4]	7.68
Rat [19]	8.37
Rat [20]	11.6

Conditions	concentration in plasma [µg/mL]
Rat [2], 0.5 h	3.38
Rat [2], 11 min	11.9
Rat [3], 0.5 h	2.69
Rat [3], 11 min	10.7
Rat [5], 5 min	27.7
Rat [5], 22 min	3.86
Rat [6], 0.3 h	5.91
Rat [6], 2 min	92.9
Rat [7], 0.3 h	3.38
Rat [7], 2 min	70.1
Rat [8], 5 min	28.6
Rat [8], 22 min	3.85
Rat [9], 2 min	99
Rat [9], 14 min	6.24
Rat [10], 0.5 h	2.85
Rat [10], 8 min	15.8
Rat [11], 2 min	66.1
Rat [11], 14 min	5.25
Rat [12], 0.5 h	3.36
Rat [12], 8 min	14.7
Rat [13], 0.3 h	6.32
Rat [13], 5 min	34.2
Rat [14], 0.5 h	2.82
Rat [14], 8 min	16.9
Rat [15], 0.3 h	5.27
Rat [15], 5 min	26.2
Rat [16], 8 min	15.8
Rat [16], 22 min	3.9
Rat [18], 8 min	17.4
Rat [18], 22 min	4.56

concentration in plasma [µg/mL], Rat [17]
Conditions	0.3 h	2 min	5 min	8 min	11 min	14 min	22 min
Female	4.38	102	24	10.1	11.3	8.04	3.6
Male	4.85	63.1	29.8	–	9.01	8.39	4.09

CCOc1ccc(NC(C)=O)cc1 [phenacetin]
Conditions	concentration in blood [µg/mL]	concentration in plasma [µg/mL]
dog, 0.2422 h	–	1.25
dog, 0.3263 h	–	0.884
dog, 0.4969 h	–	0.529
dog, 1.165 h	–	0.136
dog, 1.67 h	–	0.0634
dog, 2.162 h	–	0.0324
dog, 3.172 h	–	0.0135
human [21], 1 h	0.64	–
human [21], 1.5 h	0.46	–
human [21], 2 h	0.43	–
human [21], 3 h	0.22	–
human [21], 10 min	2.61	–
human [21], 20 min	1.77	–
human [21], 40 min	0.94	–
human [22], 4 h	2.12	–
human [22], 5 h	0.67	–
human [24], 1 h	1.54	–
human [24], 1.5 h	1.01	–
human [24], 2 h	0.69	–
human [24], 3 h	0.18	–
human [24], 10 min	3.42	–
human [24], 20 min	2.62	–
human [24], 40 min	1.89	–
human [25], 1 h	0.92	–
human [25], 1.5 h	0.82	–
human [25], 2 h	0.59	–
human [25], 3 h	0.33	–
human [25], 4 h	0.15	–
human [25], 10 min	3.06	–
human [25], 20 min	2.09	–
human [25], 40 min	1.18	–
human [26], 1 h	0.66	–
human [26], 1.5 h	0.5	–
human [26], 2 h	0.21	–
human [26], 3 h	0.08	–
human [26], 10 min	1.86	–
human [26], 20 min	1.08	–
human [26], 40 min	0.98	–
human [27], 1 h	4.6	–
human [27], 1.5 h	1.22	–
human [27], 2 h	0.75	–
human [27], 3 h	0.36	–
human [27], 4 h	0.33	–
human [27], 5 h	0.19	–
human [27], 20 min	0.3	–
human [27], 40 min	4.51	–
human [28], 1 h	0.74	–
human [28], 1.5 h	0.31	–
human [28], 2 h	0.19	–
human [28], 3 h	0.08	–
human [28], 10 min	2.92	–
human [28], 20 min	1.91	–
human [28], 40 min	1.09	–

Conditions	concentration in blood [µg/mL]
human [23]	0.23

Conditions	concentration in blood [µg/mL]	concentration in plasma [µM]
human [29], 1 h, 0.25 g, oral	0.18	–
human [29], 1 h, 1 g, oral	2.75	–
human [29], 1 h, 250 mg, iv	0.67	–
human [29], 1.5 h, 1 g, oral	3.36	–
human [29], 1.5 h, 250 mg, iv	0.51	–
human [29], 2 h, 1 g, oral	1.88	–
human [29], 2 h, 250 mg, iv	0.37	–
human [29], 3 h, 1 g, oral	0.82	–
human [29], 3 h, 250 mg, iv	0.24	–
human [29], 4 h, 1 g, oral	0.53	–
human [29], 4 h, 250 mg, iv	0.13	–
human [29], 5 h, 1 g, oral	0.41	–
human [29], 10 min, 250 mg, iv	2.67	–
human [29], 20 min, 0.25 g, oral	0.34	–
human [29], 20 min, 250 mg, iv	1.26	–
human [29], 40 min, 0.25 g, oral	0.31	–
human [29], 40 min, 250 mg, iv	0.91	–
rat [30], 0.25 h, 250 mg/kg, Wistar	–	129
rat [30], 0.5 h, 250 mg/kg, Wistar	–	105
rat [30], 1 h, 250 mg/kg, Wistar	–	92.6
rat [30], 2 h, 250 mg/kg, Wistar	–	11.5
rat [30], 3 h, 250 mg/kg, Wistar	–	1.59

rat [30], male, Sprague Dawley
Conditions	concentration in plasma [µg/mL]
0.1117 h, 360 mg/kg	14.5
0.193 h, 360 mg/kg	24.3
0.249 h, 10 mg/kg	2.91
0.2743 h, 360 mg/kg	30.3
0.5079 h, 360 mg/kg	28.5
0.772 h, 360 mg/kg	25.5
0.9929 h, 10 mg/kg	0.193
1.006 h, 360 mg/kg	23.9
1.524 h, 360 mg/kg	14.3
1.985 h, 10 mg/kg	0.0343
2.022 h, 360 mg/kg	11.3
3.99 h, 10 mg/kg	0.0129
4.033 h, 360 mg/kg	4.51
5.995 h, 10 mg/kg	0.00858
7.985 h, 10 mg/kg	0.00858
8.005 h, 360 mg/kg	0.913
11.99 h, 360 mg/kg	0.171
268 s, 10 mg/kg	0.893
